Assay results as given in ChEMBL document CHEMBL1773023, “Potent and selective phosphopeptide mimetic prodrugs targeted to the Src homology 2 (SH2) domain of signal transducer and activator of transcription 3” (J Med Chem, 2011).
Values belong to the compound of their own block, whether it stands above or below them. The source made the active and inactive calls. The rule behind the calls is not given here.

What was measured:
[1] = biological target: T1, Signal transducer and activator of transcription 3 (Homo sapiens, UniProt P40763); experiment: Inhibition of SH2 domain of Stat3 constitutive phosphorylation at Tyr705 in human MDA-MB-468 cells at 25 uM after 2 hrs by Western blotting; type: cell-based
T1 sequence (P40763 whole entry, the tested form may be a part): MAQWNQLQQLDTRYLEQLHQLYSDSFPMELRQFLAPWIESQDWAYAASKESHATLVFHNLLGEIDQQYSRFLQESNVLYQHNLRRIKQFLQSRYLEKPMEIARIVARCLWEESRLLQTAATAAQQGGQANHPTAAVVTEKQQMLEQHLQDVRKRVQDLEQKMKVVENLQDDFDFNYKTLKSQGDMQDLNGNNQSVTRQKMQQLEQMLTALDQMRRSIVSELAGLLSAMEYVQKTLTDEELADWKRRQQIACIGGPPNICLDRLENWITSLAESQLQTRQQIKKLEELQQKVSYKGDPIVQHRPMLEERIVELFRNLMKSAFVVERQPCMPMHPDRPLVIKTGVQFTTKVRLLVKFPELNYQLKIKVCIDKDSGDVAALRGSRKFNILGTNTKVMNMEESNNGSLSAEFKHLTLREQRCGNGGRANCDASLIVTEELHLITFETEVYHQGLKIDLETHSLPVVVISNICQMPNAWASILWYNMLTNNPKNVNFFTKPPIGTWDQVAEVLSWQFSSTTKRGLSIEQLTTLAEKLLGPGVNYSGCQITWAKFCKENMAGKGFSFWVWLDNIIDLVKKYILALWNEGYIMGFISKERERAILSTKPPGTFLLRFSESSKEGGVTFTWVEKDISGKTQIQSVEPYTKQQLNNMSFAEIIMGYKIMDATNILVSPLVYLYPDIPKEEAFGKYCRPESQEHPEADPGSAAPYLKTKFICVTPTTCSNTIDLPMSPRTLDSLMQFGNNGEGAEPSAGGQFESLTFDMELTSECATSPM
In short: (§1)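 MDA-MB-468 cells (4×10^5/well, DMEM 10% FCS, overnight) given prodrug from freshly made 10 mM DMSO stock for 2 h. Lysates in Hepes pH 7.4 Triton buffer with phosphatase/protease inhibitors; 12 μg protein on 8% SDS-PAGE, PVDF, probed for pStat3 Y705 by ECL, then stripped and reprobed for total Stat3.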

MDA-MB-468 [2] = experiment: Cytotoxicity against human MDA-MB-468 cells up to 50 uM after 72 hrs by SRB assay; type: functional, cell-based
MCF7 = experiment: Cytotoxicity against human MCF7 cells up to 50 uM after 72 hrs by SRB assay; type: functional, cell-based
In short: (§2)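 Cancer cell lines (MCF-7, SKOV3-ip, HCC-827) dosed daily with prodrug for three days; viability by SRB assay.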

SKOV3ip = experiment: Cytotoxicity against human SKOV3ip cells up to 50 uM after 72 hrs by SRB assay; type: functional, cell-based; in short: as §2
HCC827 = experiment: Cytotoxicity against human HCC827 cells up to 50 uM after 72 hrs by SRB assay; type: functional, cell-based; in short: as §2
[3] = biological target: T1, Signal transducer and activator of transcription 3; experiment: Inhibition of SH2 domain of Stat3 constitutive phosphorylation at Tyr705 in human MDA-MB-468 cells at 5 uM after 2 hrs by Western blotting; type: cell-based; in short: as §1
MDA-MB-468 [4] = experiment: Cytotoxicity against human MDA-MB-468 cells assessed as cell growth inhibition at 10 to 15 uM after 72 hrs by MTT assay; type: functional, cell-based
In short: (§3)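 MDA-MB-468 cells in DMEM/10% FBS, 1500 cells/well in triplicate; medium changed next day. Prodrug stock 10 mM in ethanol, diluted into wells (ethanol <1% final); single dose or daily re-addition at 24 and 48 h in same medium. MTT read-out at 72 h; assays run three times.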

MDA-MB-468 [5] = experiment: Cytotoxicity against human MDA-MB-468 cells after 72 hrs by MTT assay; type: functional, cell-based; conditions: MDA-MB-468, 72 h; in short: as §3
[6] = biological target: T1, Signal transducer and activator of transcription 3; experiment: Inhibition of SH2 domain of Stat3 constitutive phosphorylation at Tyr705 in human MDA-MB-468 cells at 5 uM after 30 mins by Western blotting; type: cell-based
In short: (§4)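 MDA-MB-468 cells given a single 5 μM prodrug dose and harvested at set times; pTyr705 and total Stat3 by Western blot of 12 μg lysate protein on 8% SDS-PAGE.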

[7] = biological target: T1, Signal transducer and activator of transcription 3; experiment: Inhibition of SH2 domain of Stat3 constitutive phosphorylation at Tyr705 in human MDA-MB-468 cells at 0.5 uM after 2 hrs by Western blotting; type: cell-based; in short: as §1
[8] = biological target: T1, Signal transducer and activator of transcription 3; experiment: Inhibition of SH2 domain of Stat3 constitutive phosphorylation at Tyr705 in human MDA-MB-468 cells at 5 uM after 4 hrs by Western blotting; type: cell-based; in short: as §4
[9] = biological target: T1, Signal transducer and activator of transcription 3; experiment: Inhibition of SH2 domain of Stat3 constitutive phosphorylation at Tyr705 in human MDA-MB-468 cells at 5 uM after 8 hrs by Western blotting; type: cell-based; in short: as §4
[10] = biological target: T1, Signal transducer and activator of transcription 3; experiment: Inhibition of SH2 domain of Stat3 constitutive phosphorylation at Tyr705 in human MDA-MB-468 cells at 5 uM after 16 hrs by Western blotting; type: cell-based; in short: as §4
[11] = biological target: T1, Signal transducer and activator of transcription 3; experiment: Inhibition of EGF-induced SH2 domain of Stat3 phosphorylation at Tyr705 in human MDA-MB-468 cells at 5 uM treated 1.5 hrs before EGF challenge measured after 30 mins by Western blotting; type: cell-based
In short: (§5)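 MDA-MB-468 cells pretreated 1.5 h with prodrug (5 μM), then EGF 100 ng/mL for 30 min; lysates split onto three PVDF blots probed for phospho/total Stat3, pSer473/total Akt, and phospho/total Stat5.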

[12] = biological target: T2, Signal transducer and activator of transcription 5A (Homo sapiens) (UniProt P42229); experiment: Inhibition of EGF-induced SH2 domain of Stat5 phosphorylation at Tyr694 in human MDA-MB-468 cells at 5 uM treated 1.5 hrs before EGF challenge measured after 30 mins by Western blotting; type: cell-based; in short: as §5
T2 sequence (whole entry): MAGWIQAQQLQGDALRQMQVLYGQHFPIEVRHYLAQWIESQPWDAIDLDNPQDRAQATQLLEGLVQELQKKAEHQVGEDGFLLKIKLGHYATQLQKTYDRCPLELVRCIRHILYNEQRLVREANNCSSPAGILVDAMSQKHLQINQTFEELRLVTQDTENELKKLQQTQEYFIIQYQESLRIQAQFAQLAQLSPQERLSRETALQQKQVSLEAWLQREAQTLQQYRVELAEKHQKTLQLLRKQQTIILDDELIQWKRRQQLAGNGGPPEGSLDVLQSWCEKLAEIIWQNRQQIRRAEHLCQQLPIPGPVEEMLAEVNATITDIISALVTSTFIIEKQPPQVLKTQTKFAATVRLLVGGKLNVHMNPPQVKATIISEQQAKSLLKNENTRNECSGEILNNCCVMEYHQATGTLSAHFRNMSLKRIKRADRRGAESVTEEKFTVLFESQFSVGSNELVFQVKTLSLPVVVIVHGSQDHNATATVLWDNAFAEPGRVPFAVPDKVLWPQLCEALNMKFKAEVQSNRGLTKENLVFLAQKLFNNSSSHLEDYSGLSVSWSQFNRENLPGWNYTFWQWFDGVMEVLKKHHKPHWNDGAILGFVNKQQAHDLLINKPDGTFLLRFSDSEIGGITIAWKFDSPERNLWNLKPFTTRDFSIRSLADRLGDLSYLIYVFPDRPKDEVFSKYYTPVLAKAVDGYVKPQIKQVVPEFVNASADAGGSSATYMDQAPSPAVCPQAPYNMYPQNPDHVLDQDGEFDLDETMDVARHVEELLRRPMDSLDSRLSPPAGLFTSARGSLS

[13] = biological target: RAC-alpha serine/threonine-protein kinase (Homo sapiens) (UniProt P31749); experiment: Inhibition of EGF-induced Akt phosphorylation at Ser473 in human MDA-MB-468 cells at 5 uM treated 1.5 hrs before EGF challenge measured after 30 mins by Western blotting; type: cell-based; in short: as §5
Chain of RAC-alpha serine/threonine-protein kinase (Homo sapiens) (P31749 whole entry): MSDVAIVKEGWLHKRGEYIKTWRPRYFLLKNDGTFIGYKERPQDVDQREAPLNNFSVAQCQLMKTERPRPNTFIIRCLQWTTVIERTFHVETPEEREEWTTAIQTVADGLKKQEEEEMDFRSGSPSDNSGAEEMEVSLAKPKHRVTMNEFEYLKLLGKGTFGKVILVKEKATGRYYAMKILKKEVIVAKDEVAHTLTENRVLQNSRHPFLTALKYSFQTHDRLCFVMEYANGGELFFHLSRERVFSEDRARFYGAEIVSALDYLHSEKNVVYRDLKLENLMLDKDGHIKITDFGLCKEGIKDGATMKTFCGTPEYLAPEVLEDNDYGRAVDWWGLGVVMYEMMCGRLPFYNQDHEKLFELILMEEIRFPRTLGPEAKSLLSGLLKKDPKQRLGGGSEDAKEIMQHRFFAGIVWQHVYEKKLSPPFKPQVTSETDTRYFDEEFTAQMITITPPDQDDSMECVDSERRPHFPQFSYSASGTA

[14] = biological target: T3, Signal transducer and activator of transcription 1-alpha/beta (Homo sapiens) (UniProt P42224); experiment: Inhibition of IFN-gamma-induced Stat1 phosphorylation at Tyr701 in human MDA-MB-468 cells treated 1.5 hrs before IFN-gamma challenge measured after 30 mins by Western blotting; type: cell-based
T3 sequence (whole entry): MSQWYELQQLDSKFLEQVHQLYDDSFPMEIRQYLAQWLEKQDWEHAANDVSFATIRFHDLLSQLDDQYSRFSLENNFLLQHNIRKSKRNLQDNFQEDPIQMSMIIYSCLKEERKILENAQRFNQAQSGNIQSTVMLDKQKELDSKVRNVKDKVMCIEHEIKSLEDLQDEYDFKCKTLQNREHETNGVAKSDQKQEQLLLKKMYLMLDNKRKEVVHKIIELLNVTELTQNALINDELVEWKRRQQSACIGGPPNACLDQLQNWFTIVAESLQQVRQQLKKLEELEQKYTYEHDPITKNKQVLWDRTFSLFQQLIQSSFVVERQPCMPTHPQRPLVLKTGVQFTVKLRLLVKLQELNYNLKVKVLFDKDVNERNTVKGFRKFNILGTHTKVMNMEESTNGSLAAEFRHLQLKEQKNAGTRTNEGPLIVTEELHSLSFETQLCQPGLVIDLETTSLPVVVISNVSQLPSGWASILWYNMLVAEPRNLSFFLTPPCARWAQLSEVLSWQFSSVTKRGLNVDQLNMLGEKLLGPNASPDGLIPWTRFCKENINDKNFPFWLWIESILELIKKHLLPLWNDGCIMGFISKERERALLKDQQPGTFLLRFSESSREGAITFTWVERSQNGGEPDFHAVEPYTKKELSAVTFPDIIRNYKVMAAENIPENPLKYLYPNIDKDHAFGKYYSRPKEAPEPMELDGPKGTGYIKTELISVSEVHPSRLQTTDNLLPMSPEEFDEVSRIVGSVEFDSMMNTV
In short: (§6)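 MDA-MB-468 cells exposed to rising prodrug concentrations for 1.5 h, then interferon γ 25 ng/mL for 30 min; Western blot for pTyr701 and total Stat1.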

[15] = biological target: T3, Signal transducer and activator of transcription 1-alpha/beta (Homo sapiens); experiment: Inhibition of IFN-gamma-induced Stat1 phosphorylation at Tyr701 in human MDA-MB-468 cells at 5 uM treated 1.5 hrs before IFN-gamma challenge measured after 30 mins by Western blotting; type: cell-based; in short: as §6
MDA-MB-468 [16] = experiment: Selectivity ratio of inhibition of IFNgamma-induced Stat1 phosphorylation at Tyr701 to inhibition of EGF-induced SH2 domain of Stat3 phosphorylation at Tyr705 in human MDA-MB-468 cells; type: cell-based
[17] = biological target: Focal adhesion kinase 1 (Homo sapiens) (UniProt Q05397); experiment: Inhibition of constitutive FAK phosphorylation at Tyr861 in human MDA-MB-468 cells at 5 uM measured after 2 hrs by Western blotting
Chain of Focal adhesion kinase 1 (Homo sapiens) (Q05397 2-1052 limits assumed): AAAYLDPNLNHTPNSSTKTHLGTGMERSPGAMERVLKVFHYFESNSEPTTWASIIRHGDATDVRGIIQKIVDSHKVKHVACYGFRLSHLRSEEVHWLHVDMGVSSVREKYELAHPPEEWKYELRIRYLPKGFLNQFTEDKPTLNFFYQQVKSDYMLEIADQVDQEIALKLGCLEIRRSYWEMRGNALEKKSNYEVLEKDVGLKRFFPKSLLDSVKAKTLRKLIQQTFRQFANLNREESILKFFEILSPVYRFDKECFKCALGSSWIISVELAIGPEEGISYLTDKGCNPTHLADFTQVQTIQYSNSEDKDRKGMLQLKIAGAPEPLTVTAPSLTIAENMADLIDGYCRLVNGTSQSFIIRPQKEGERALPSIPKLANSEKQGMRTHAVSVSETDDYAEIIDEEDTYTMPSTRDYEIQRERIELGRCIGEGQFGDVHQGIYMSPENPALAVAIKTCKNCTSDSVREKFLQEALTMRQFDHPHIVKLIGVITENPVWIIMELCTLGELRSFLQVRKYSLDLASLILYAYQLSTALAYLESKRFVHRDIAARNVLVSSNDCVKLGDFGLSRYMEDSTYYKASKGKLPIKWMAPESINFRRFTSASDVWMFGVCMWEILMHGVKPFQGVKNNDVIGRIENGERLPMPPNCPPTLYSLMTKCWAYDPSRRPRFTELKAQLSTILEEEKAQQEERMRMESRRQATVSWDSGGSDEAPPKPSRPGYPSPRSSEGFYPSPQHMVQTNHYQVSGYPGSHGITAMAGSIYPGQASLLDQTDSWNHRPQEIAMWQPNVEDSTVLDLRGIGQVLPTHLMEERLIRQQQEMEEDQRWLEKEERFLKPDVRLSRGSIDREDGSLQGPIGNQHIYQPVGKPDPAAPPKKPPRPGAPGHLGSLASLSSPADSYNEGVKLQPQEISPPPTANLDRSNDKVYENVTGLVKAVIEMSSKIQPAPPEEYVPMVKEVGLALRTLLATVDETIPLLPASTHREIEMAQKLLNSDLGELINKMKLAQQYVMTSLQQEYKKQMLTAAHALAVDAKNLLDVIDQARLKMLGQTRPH

- inhibition [1]: inactive
SMILES: CCOP(=O)(OCC)C(F)(F)c1ccc(/C(C)=C/C(=O)N[C@H]2CCc3cccc4c3N(C2=O)[C@H](C(=O)N[C@H](C)CCC(N)=O)C4)cc1
- growth inhibition (GI) (MDA-MB-468 [2]): inactive
- growth inhibition (GI) (MCF7): inactive
- growth inhibition (GI) (SKOV3ip): inactive
- growth inhibition (GI) (HCC827): inactive

- inhibition [3]: Active
SMILES: CCCC[C@H](NC(=O)/C=C(\C)c1ccc(C(F)(F)P(=O)(OCOC(=O)C(C)(C)C)OCOC(=O)C(C)(C)C)cc1)C(=O)N1CC2CC2C1C(=O)NCCNC(N)=O (mixture of isomers)

- inhibition [1]: inactive
SMILES: CCCC[C@H](NC(=O)/C=C(\C)c1ccc(C(F)(F)P(=O)(OCOC(=O)C(C)(C)C)OCOC(=O)C(C)(C)C)cc1)C(=O)N1C[C@@H]2C[C@@H]2[C@@H]1C(=O)N[C@@H](CCC(N)=O)C(C)OCc1ccccc1 (stereo partly drawn)
- growth inhibition (GI) (MDA-MB-468 [4]): Active

- inhibition [1]: Active
SMILES: CCCC[C@H](NC(=O)/C=C(\C)c1ccc(C(F)(F)P(=O)(OCOC(=O)C(C)(C)C)OCOC(=O)C(C)(C)C)cc1)C(=O)N1C[C@@H]2C[C@@H]2[C@@H]1C(=O)N[C@H](C)CCC(N)=O
- IC50 (MDA-MB-468 [5]): 30 µM

- inhibition [6]: Active
- inhibition [7]: Active
- inhibition [8]: Active
- inhibition [9]: Active
- inhibition [10]: inactive
- inhibition [11]: Active
- inhibition [12]: inactive
- inhibition [13]: inactive
- inhibition [14]: Dose-dependent effect
- inhibition [15]: Active
- inhibition [17]: inactive
SMILES: CCCC[C@H](NC(=O)/C=C(\C)c1ccc(C(F)(F)P(=O)(OCOC(=O)C(C)(C)C)OCOC(=O)C(C)(C)C)cc1)C(=O)N1C[C@H]2C[C@H]2[C@H]1C(=O)N[C@H](C)CCC(N)=O
- Ratio (MDA-MB-468 [16]): 10
- IC50 (MDA-MB-468 [5]): 30 µM
